Reference: ChEMBL document CHEMBL4330067, “Synthesis and mechanistic studies of diketo acids and their bioisosteres as potential antibacterial agents” (Eur J Med Chem, 2019)
≈ marks a conversion by molar mass, not a printed value. Calls of active or inactive are those of the source. The calls are words filed in the database; no cut-off is given here.

Experiments:
Salmonella typhimurium = assay: Antibacterial activity against Salmonella typhimurium MTCC 3224 after 24 hrs by broth dilution assay; format: functional, Salmonella enterica subsp. enterica serovar Typhimurium; conditions: Salmonella enterica, MTCC 3224, 24 h
How it was run: (§1)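 Broth dilution per NCCLS in nutrient broth, serial dilutions 1000 to 7.8 µg/mL, DMSO below 4% final. Inoculum approx. 2.5×10⁶ cells/mL, 37 °C with shaking at 150 rpm for 24 h. MIC taken as the lowest concentration with no visible growth. Ciprofloxacin served as positive control.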

Escherichia coli [1] = assay: Induction of cellular damage in Escherichia coli assessed as distorted cell membrane at MIC after 1 hr by TEM analysis; format: functional, organism-based
Pseudomonas aeruginosa [2] = assay: Anti-biofilm activity against Pseudomonas aeruginosa after 24 hrs by XTT assay; format: functional, organism-based
How it was run: (§2)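 Biofilm XTT reduction assay: serial dilutions 1000 to 7.8 µg/mL in tryptic soy broth, inoculum approx. 5×10⁵ CFU/mL, 37 °C for 24 h static. Non-adherent cells removed by PBS wash, XTT added, 90 min at 37 °C in dark, absorbance at 490 nm. IC50 (50% inhibition of biofilm formation) read from dose-response curves.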

Escherichia coli [3] = assay: Antibacterial activity against Escherichia coli MRAE26 after overnight incubation; format: functional
How it was run: (§3)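 Multidrug-resistant E. coli isolates in Luria broth, test range 8 to 1024 µg/mL (ciprofloxacin 0.49 to 63.3 µg/mL). Inoculum 10 µL of a 1000-fold diluted 0.1 OD600 culture, incubated overnight at 37 °C. OD read at 600 nm. % inhibition = (a−b)/a×100, with media and compound-colour blanks subtracted.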

Escherichia coli [4] = assay: Synergistic antibacterial activity against Escherichia coli MRAE33 assessed as ciprofloxacin MIC at 16 to 1024 ug/mL after 18 hrs by checkerboard method; format: functional; conditions: MRAE33, 18 h
How it was run: (§4)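 Checkerboard combination with ciprofloxacin in Mueller-Hinton broth: compound 1024 to 16 µg/mL crossed with ciprofloxacin 128 to 2 µg/mL. Inoculum 5×10⁵ CFU/mL suspension, 18 h at 37 °C. Fractional inhibitory concentration index derived from the combination.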

Escherichia coli [5] = assay: Antibacterial activity against Escherichia coli MRAE26 at 1024 ug/mL after 24 hrs by broth dilution assay relative to control; format: functional; how it was run: as §3
Escherichia coli [6] = assay: Antibacterial activity against Escherichia coli MRAE33 after overnight incubation; format: functional; how it was run: as §3
Pseudomonas aeruginosa [7] = assay: Bactericidal activity against Pseudomonas aeruginosa at sub-MIC after 10 hrs by spectrophotometric analysis; format: functional, organism-based
How it was run: (§5)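 Growth kinetics in 50 mL nutrient broth seeded at approx. 2×10⁶ cells/mL, compound at 2MIC, MIC and ½MIC, 37 °C at 160 rpm. Ciprofloxacin 10 µg/mL as positive control. 1 mL aliquots taken every 2 h from 0 to 22 h. Turbidity read at 600 nm and OD plotted against time.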

Escherichia coli [8] = assay: Anti-biofilm activity against Escherichia coli assessed as poor cell density at 2MIC after 24 hrs by SEM analysis; format: functional, organism-based
[9] = Inhibition of Mycobacterium tuberculosis methionine aminopeptidase 1C using Met-AMC as substrate by Dixon method
Escherichia coli [10] = assay: Synergistic antibacterial activity against Escherichia coli MRC17 assessed as ciprofloxacin MIC at 16 to 1024 ug/mL after 18 hrs by checkerboard method; format: functional; conditions: MRC17, 18 h; how it was run: as §4
Streptococcus pneumoniae [11] = assay: Antibacterial activity against Streptococcus pneumoniae MTCC 655 after 24 hrs by broth dilution assay; format: functional; conditions: MTCC 655, 24 h; how it was run: as §1
Escherichia coli [12] = assay: Antibacterial activity against Escherichia coli MRC17 after overnight incubation; format: functional; how it was run: as §3
Escherichia coli [13] = assay: Antibacterial activity against Escherichia coli MRC24 after overnight incubation; format: functional; how it was run: as §3
CHO [14] = assay: Cytotoxicity against CHO cells at 300 ug/mL after 48 hrs by MTT assay; format: cell-based, Cricetulus griseus; conditions: chinese hamster
How it was run: (§6)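 MTT assay: cells maintained in DMEM with 10% FBS and penicillin/streptomycin at 37 °C, 5% CO2. Seeded at approx. 2×10⁴ cells/well, 24 h before treatment, then exposed to 10 to 400 µg/mL for 48 h at 37 °C. MTT (5 mg/mL stock in PBS) added for 4 h, formazan dissolved in DMSO, A570 read. Triplicate wells; viability given relative to untreated cells.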

Escherichia coli [15] = assay: Synergistic antibacterial activity against Escherichia coli MRAE33 after 18 hrs in presence of ciprofloxacin by checkerboard method; format: functional; conditions: MRAE33, 18 h; how it was run: as §4
CHO [16] = assay: Cytotoxicity against CHO cells at 50 ug/mL after 48 hrs by MTT assay; format: cell-based, Cricetulus griseus; conditions: chinese hamster; how it was run: as §6
Escherichia coli [17] = assay: Antibacterial activity against Escherichia coli MROB11 at 512 ug/mL after 24 hrs by broth dilution assay relative to control; format: functional; how it was run: as §3
Klebsiella pneumoniae = assay: Antibacterial activity against Klebsiella pneumoniae ATCC 700603 after 24 hrs by broth dilution assay; format: functional; conditions: Klebsiella pneumoniae, 700603, 24 h; how it was run: as §1
Pseudomonas aeruginosa [18] = assay: Antibacterial activity against Pseudomonas aeruginosa MTCC 2453 after 24 hrs by broth dilution assay; format: functional; conditions: MTCC 2453, 24 h; how it was run: as §1
Escherichia coli [19] = assay: Anti-biofilm activity against Escherichia coli after 24 hrs by XTT assay; format: functional, organism-based; how it was run: as §2
Escherichia coli [20] = assay: Synergistic antibacterial activity against Escherichia coli MRC17 assessed as fractional inhibitory concentration index after 18 hrs in presence of ciprofloxacin by checkerboard method; format: functional
How it was run: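 Checkerboard combination against MDR E. coli. Test agent gradient 1024–16 µg/mL crossed with ciprofloxacin 128–2 µg/mL in Mueller-Hinton broth. Wells were inoculated with a 5 × 10⁵ CFU/mL suspension and incubated 18 h at 37 °C. Interaction was expressed as the fractional inhibitory concentration index (FICI).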

Escherichia coli [21] = assay: Antibacterial activity against Escherichia coli MRA11 at 512 ug/mL after 24 hrs by broth dilution assay relative to control; format: functional; how it was run: as §3
Escherichia coli [22] = assay: Synergistic antibacterial activity against Escherichia coli MRC17 after 18 hrs in presence of ciprofloxacin by checkerboard method; format: functional; conditions: MRC17, 18 h; how it was run: as §4
Escherichia coli [23] = assay: Antibacterial activity against Escherichia coli MRAE44 at 1024 ug/mL after 24 hrs by broth dilution assay; format: functional, organism-based; how it was run: as §3
Escherichia coli [24] = assay: Antibacterial activity against Escherichia coli MRAE44 after overnight incubation; format: functional; how it was run: as §3
Escherichia coli [25] = assay: Synergistic antibacterial activity against Escherichia coli MRA11 assessed as fractional inhibitory concentration index after 18 hrs in presence of ciprofloxacin by checkerboard method; format: functional; how it was run: as §4
Streptococcus pneumoniae [26] = assay: Induction of cellular damage in Streptococcus pneumoniae assessed as distorted cell membrane at MIC after 1 hr by TEM analysis; format: functional, organism-based
Streptococcus pneumoniae [27] = assay: Inhibition of Streptococcus pneumoniae methionine aminopeptidase 1A at 100 uM using Met-AMC as substrate relative to control
How it was run: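 Purified MetAP at 4 µM in 50 mM HEPES with 150 mM KCl and CoCl2 at 3 molar equivalents of enzyme. pH 7.5 for SpMetAP1a and EfMetAP1a, pH 8.0 for HsMetAP1b. Substrate L-Met-AMC at 50, 100 and 150 µM. Compounds (10 mM DMSO stocks) tested over 1 to 120 µM for % inhibition; Ki by Dixon method.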

Pseudomonas aeruginosa [28] = assay: Bactericidal activity against Pseudomonas aeruginosa at 1 to 2 times MIC after 24 hrs by spectrophotometric analysis; format: functional, organism-based; how it was run: as §5
Escherichia coli [29] = assay: Synergistic antibacterial activity against Escherichia coli MRA11 after 18 hrs in presence of ciprofloxacin by checkerboard method; format: functional; conditions: MRA11, 18 h; how it was run: as §4

Cc1c(C(=O)/C=C(\O)C(=O)N[C@H](C)C(=O)O)oc2ccc(Br)cc12
MIC (Salmonella typhimurium): 500 µg/mL (≈ 1260 µM) | Activity (Escherichia coli [1]): Active | IC50 (Pseudomonas aeruginosa [2]): 1.69 µg/mL (≈ 4.27 µM) | ICmax (Escherichia coli [3]): 1024 µg/mL | MIC (Escherichia coli [4]): 2 µg/mL | Activity (Escherichia coli [5]): >95% | ICmax (Escherichia coli [6]): 1024 µg/mL | MIC (Escherichia coli [6]; Escherichia coli, MRAE33): 1020 µg/mL (≈ 2580 µM) | Activity (Pseudomonas aeruginosa [7]): Active | Activity (Escherichia coli [8]): Active | Ki [9]: 9.89 µM | MIC (Escherichia coli [10]): 64 µg/mL | MIC (Streptococcus pneumoniae [11]): 62.5 µg/mL (≈ 158 µM) | ICmax (Escherichia coli [12]): 512 µg/mL | MIC (Escherichia coli [12]; Escherichia coli, MRC17): 512 µg/mL (≈ 1290 µM) | ICmax (Escherichia coli [13]): 512 µg/mL | Activity (CHO [14]): Toxic | MIC (Escherichia coli [15]): 16 µg/mL | Activity (CHO [16]): Non-Toxic | Activity (Escherichia coli [17]): 100% | MIC (Klebsiella pneumoniae): 500 µg/mL (≈ 1260 µM) | MIC (Pseudomonas aeruginosa [18]): 250 µg/mL (≈ 631 µM) | IC50 (Escherichia coli [19]): 0.404 µg/mL (≈ 1.02 µM) | fractional inhibitory concentration index (FICI) (Escherichia coli [20]): 1.5 | Activity (Escherichia coli [21]): 100% | MIC (Escherichia coli [22]): 512 µg/mL | Activity (Escherichia coli [23]): Active | ICmax (Escherichia coli [24]): 1024 µg/mL | fractional inhibitory concentration index (FICI) (Escherichia coli [25]): 1.125 | Activity (Streptococcus pneumoniae [26]): Active | inhibition (Streptococcus pneumoniae [27]): 98.2% | Activity (Pseudomonas aeruginosa [28]): Active | MIC (Escherichia coli [29]): 512 µg/mL
